Experimental data of several laboratories.
Lines come from different studies, so protocols differ.
HTR2B: 5-hydroxytryptamine receptor 2B (HTR2B, Homo sapiens, UniProt P41595)
mraY: mraY (Staphylococcus aureus, UniProt Q2FZ93)
TACR1: Substance-P receptor (TACR1, Homo sapiens, UniProt P25103)

The inhibition of `COc1cc2c3c(c1OC)-c1c(OC)ccc(N4CCOCC4)c1CC3N(C)CC2` (stereo not drawn) is reported as 80% (HTR2B; ligand displacement, radioligand; 10 µM).
With `C#Cc1cc(-c2cc(Nc3nc(N[C@@H](C)c4ccc(F)cn4)ncc3Cl)n[nH]2)ccc1C=O` the inhibition was 82.4% (Serine/threonine-protein kinase SIK1 (SIK1, Homo sapiens, UniProt P57059); enzyme activity, inhibitor; 0.2 µM).
With `COc1cc2c3c(c1OC)-c1c(OC)ccc(-c4ccc(C#N)cc4)c1CC3N(C)CC2` (stereo not drawn) the inhibition was 24% (5-hydroxytryptamine receptor 2C (HTR2C, Homo sapiens, UniProt P28335); ligand displacement, radioligand; 10 µM).
For `CCCCCCC#Cc1cncc(-c2nnc(SCc3cc(=O)[nH]c4ccccc34)n2C)c1`, the inhibition was 30% (mraY; cell-free assay, inhibitor; 250 µM).
`Cc1cc(F)cc2c(CCC(=O)N[C@@H]3C(=O)NC[C@H]3O)c(-c3ccc(F)cc3)[nH]c12` has an inhibition of 25% (TACR1; cell-free assay; 10 µM).
For `CCCCCCC#Cc1cncc(-c2nnc(SC[C@H]3O[C@@H](n4ccc(=O)[nH]c4=O)[C@H](O)[C@@H]3O)n2CCCN)c1`, the inhibition was 44% (mraY; cell-free assay, inhibitor; 250 µM).
`NC/C(=C\F)COc1cccc(Cn2c(=S)[nH]c(=O)c3[nH]cnc32)c1` has an inhibition of less than 50% (B2 bradykinin receptor (BDKRB2, Homo sapiens, UniProt P30411); ligand displacement, radioligand; 10 µM).
With `COc1cc2c3c(c1OC)-c1c(OC)ccc(NC(C)=O)c1CC3N(C)CC2` (stereo not drawn) the inhibition was 20% (HTR2B; ligand displacement, radioligand; 10 µM).
`CCCCCCC#Cc1cncc(-c2nnc(SCc3cc(C(F)(F)F)cc(C(F)(F)F)c3)n2CCCN)c1` gave an inhibition of 53% (mraY; cell-free assay, inhibitor; 250 µM).
For `CCN1/C(=C/C(C)=O)Sc2ccc(F)cc21`, the inhibition was 20.8% (TACR1; ligand displacement, radioligand; 10 µM).
`CC[N+]1(C)CCc2cc(OC)c(OC)c3c2C1Cc1cccc(OC)c1-3` (stereo not drawn) gave an inhibition of 26% (HTR2B; ligand displacement, radioligand; 10 µM).
With `CCCCCCC#Cc1cncc(-c2nnc(SCCCn3ccc(=O)[nH]c3=O)n2C)c1` the inhibition was 7% (mraY; enzyme activity, inhibitor; 100 µM).
